Results taken from ChEMBL document CHEMBL4689842, “EUbOPEN Chemogenomics Library wave 1” (2021).
Values joined by “and” are separate entries in the source; they are usually repeats but may differ in a detail not shown here. Identical values can stand only once.

System: U2OS
Assay: Multiplex assay against U2OS
Type: toxicity, cell-based
Conditions: human
In short: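 Live cells were stained at seeding with Hoechst33342, BioTracker Green Microtubule Cytoskeleton Dye, MitoTracker Red and Annexin V Alexa Fluor 680. Following compound addition, they were imaged on a CQ1 microscope at 37°C and 5% CO2 and gated by CellPathfinder machine learning into Hoechst high-intensity objects or normal cells, with normal cells split into healthy, pyknosed or fragmented nuclei and pyknosed cells into mitotic or apoptotic. Tubulin, mitochondrial-mass and membrane-permeability phenotypes are per cents of healthy-nucleus cells.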

[1] = 12 h, 1 µM, compound concentration 1 uM, replicate 1
[2] = 12 h, 1 µM, compound concentration 1 uM, replicate 2
[3] = 12 h, 10 µM, compound concentration 10 uM, replicate 1
[4] = 12 h, 10 µM, compound concentration 10 uM, replicate 2
[5] = 24 h, 1 µM, compound concentration 1 uM, replicate 1
[6] = 24 h, 1 µM, compound concentration 1 uM, replicate 2
[7] = 24 h, 10 µM, compound concentration 10 uM, replicate 1
[8] = 24 h, 10 µM, compound concentration 10 uM, replicate 2
[9] = 48 h, 10 µM, compound concentration 10 uM, replicate 1
[10] = 48 h, 10 µM, compound concentration 10 uM, replicate 2
[11] = 48 h, 1 µM, compound concentration 1 uM, replicate 1
[12] = 48 h, 1 µM, compound concentration 1 uM, replicate 2

COc1cc2nccc(Oc3ccc(NC(=O)Nc4cc(C)on4)c(Cl)c3)c2cc1OC.O
Population Apoptotic (%) [1]: 50% and 42% | Population Fragmented Nuclei (%) [1]: 7% and 3% | Population Healthy Nuclei (%) [1]: 86% and 89% | Population Membrane Permeable-Phenotype (%) [1]: 26% | Population Mitotic Cells (%) [1]: 50% and 57% | Population Normal (%) [1]: 95% and 98% | Population Pyknosed Nuclei (%) [1]: 6% and 7% | Total Cell Count [1]: 193 and 192 | Population Apoptotic (%) [2]: 0% | Population Fragmented Nuclei (%) [2]: 10% and 8% | Population Healthy Nuclei (%) [2]: 77% and 91% | Population Hoechst High Intensity Objects (%) [2]: 6% and 14% | Population Membrane Permeable-Phenotype (%) [2]: 25% and 19% | Population Mitochondria Different-Phenotype (%) [2]: 61% and 24% | Population Mitotic Cells (%) [2]: 0% | Population Normal (%) [2]: 93% and 85% | Population Pyknosed Nuclei (%) [2]: 12% and 0% | Population Tubulin-Different-Phenotype (%) [2]: 19% | Total Cell Count [2]: 132 and 71 | Population Apoptotic (%) [3]: 70% | Population Fragmented Nuclei (%) [3]: 16% | Population Healthy Nuclei (%) [3]: 57% | Population Hoechst High Intensity Objects (%) [3]: 11% | Population Membrane Permeable-Phenotype (%) [3]: 25% | Population Mitochondria Different-Phenotype (%) [3]: 96% | Population Mitotic Cells (%) [3]: 30% | Population Normal (%) [3]: 88% | Population Pyknosed Nuclei (%) [3]: 25% | Population Tubulin-Different-Phenotype (%) [3]: 100% | Total Cell Count [3]: 152 | Population Apoptotic (%) [4]: 71% | Population Fragmented Nuclei (%) [4]: 11% | Population Healthy Nuclei (%) [4]: 75% | Population Hoechst High Intensity Objects (%) [4]: 3% | Population Membrane Permeable-Phenotype (%) [4]: 36% | Population Mitochondria Different-Phenotype (%) [4]: 97% | Population Mitotic Cells (%) [4]: 28% | Population Normal (%) [4]: 96% | Population Pyknosed Nuclei (%) [4]: 12% | Population Tubulin-Different-Phenotype (%) [4]: 97% | Total Cell Count [4]: 58 | Population Apoptotic (%) [5]: 73% and 33% | Population Healthy Nuclei (%) [5]: 62% and 92% | Population Membrane Permeable-Phenotype (%) [5]: 42% and 15% | Population Mitotic Cells (%) [5]: 26% and 66% | Population Normal (%) [5]: 95% and 98% | Total Cell Count [5]: 272 and 251 | Population Apoptotic (%) [6]: 83% and 100% | Population Fragmented Nuclei (%) [6]: 17% and 9% | Population Healthy Nuclei (%) [6]: 58% and 89% | Population Hoechst High Intensity Objects (%) [6]: 15% and 9% | Population Membrane Permeable-Phenotype (%) [6]: 47% and 17% | Population Mitotic Cells (%) [6]: 16% and 0% | Population Normal (%) [6]: 84% and 90% | Population Pyknosed Nuclei (%) [6]: 24% and 0% | Total Cell Count [6]: 159 and 78 | Population Apoptotic (%) [7]: 82% | Population Fragmented Nuclei (%) [7]: 28% | Population Healthy Nuclei (%) [7]: 42% | Population Hoechst High Intensity Objects (%) [7]: 8% | Population Membrane Permeable-Phenotype (%) [7]: 61% | Population Mitochondria Different-Phenotype (%) [7]: 98% | Population Mitotic Cells (%) [7]: 17% | Population Normal (%) [7]: 91% | Population Pyknosed Nuclei (%) [7]: 29% | Population Tubulin-Different-Phenotype (%) [7]: 100% | Total Cell Count [7]: 142 | Population Apoptotic (%) [8]: 92% | Population Fragmented Nuclei (%) [8]: 16% | Population Healthy Nuclei (%) [8]: 60% | Population Hoechst High Intensity Objects (%) [8]: 3% | Population Membrane Permeable-Phenotype (%) [8]: 67% | Population Mitochondria Different-Phenotype (%) [8]: 100% | Population Mitotic Cells (%) [8]: 7% | Population Normal (%) [8]: 96% | Population Pyknosed Nuclei (%) [8]: 23% | Population Tubulin-Different-Phenotype (%) [8]: 97% | Total Cell Count [8]: 58 | Population Apoptotic (%) [9]: 91% | Population Fragmented Nuclei (%) [9]: 41% | Population Healthy Nuclei (%) [9]: 15% | Population Hoechst High Intensity Objects (%) [9]: 13% | Population Membrane Permeable-Phenotype (%) [9]: 86% | Population Mitochondria Different-Phenotype (%) [9]: 100% | Population Mitotic Cells (%) [9]: 8% | Population Normal (%) [9]: 86% | Population Pyknosed Nuclei (%) [9]: 42% | Population Tubulin-Different-Phenotype (%) [9]: 100% | Total Cell Count [9]: 153 | Population Apoptotic (%) [10]: 87% | Population Fragmented Nuclei (%) [10]: 13% | Population Healthy Nuclei (%) [10]: 67% | Population Hoechst High Intensity Objects (%) [10]: 15% | Population Membrane Permeable-Phenotype (%) [10]: 96% | Population Mitotic Cells (%) [10]: 12% | Population Normal (%) [10]: 84% | Population Pyknosed Nuclei (%) [10]: 18% | Total Cell Count [10]: 62

CNc1nc(NCc2ccc(NS(C)(=O)=O)cc2Cl)cc(-c2ccccn2)n1
Population Apoptotic (%) [1]: 35% | Population Fragmented Nuclei (%) [1]: 12% | Population Healthy Nuclei (%) [1]: 70% | Population Hoechst High Intensity Objects (%) [1]: 10% | Population Membrane Permeable-Phenotype (%) [1]: 7% | Population Mitochondria Different-Phenotype (%) [1]: 12% | Population Mitotic Cells (%) [1]: 64% | Population Normal (%) [1]: 89% | Population Pyknosed Nuclei (%) [1]: 17% | Population Tubulin-Different-Phenotype (%) [1]: 19% | Total Cell Count [1]: 121 | Population Apoptotic (%) [2]: 33% | Population Fragmented Nuclei (%) [2]: 11% | Population Healthy Nuclei (%) [2]: 82% | Population Hoechst High Intensity Objects (%) [2]: 8% | Population Membrane Permeable-Phenotype (%) [2]: 0% | Population Mitochondria Different-Phenotype (%) [2]: 9% | Population Mitotic Cells (%) [2]: 66% | Population Normal (%) [2]: 91% | Population Pyknosed Nuclei (%) [2]: 5% | Population Tubulin-Different-Phenotype (%) [2]: 11% | Total Cell Count [2]: 61 | Population Apoptotic (%) [3]: 61% | Population Fragmented Nuclei (%) [3]: 13% | Population Healthy Nuclei (%) [3]: 75% | Population Hoechst High Intensity Objects (%) [3]: 10% | Population Membrane Permeable-Phenotype (%) [3]: 5% | Population Mitochondria Different-Phenotype (%) [3]: 29% | Population Mitotic Cells (%) [3]: 38% | Population Normal (%) [3]: 89% | Population Tubulin-Different-Phenotype (%) [3]: 37% | Total Cell Count [3]: 91 | Population Apoptotic (%) [4]: 57% | Population Fragmented Nuclei (%) [4]: 6% | Population Healthy Nuclei (%) [4]: 81% | Population Hoechst High Intensity Objects (%) [4]: 9% | Population Membrane Permeable-Phenotype (%) [4]: 12% | Population Mitochondria Different-Phenotype (%) [4]: 32% | Population Mitotic Cells (%) [4]: 42% | Population Normal (%) [4]: 90% | Population Pyknosed Nuclei (%) [4]: 11% | Population Tubulin-Different-Phenotype (%) [4]: 30% | Total Cell Count [4]: 56 | Population Apoptotic (%) [5]: 50% | Population Fragmented Nuclei (%) [5]: 9% | Population Healthy Nuclei (%) [5]: 78% | Population Hoechst High Intensity Objects (%) [5]: 8% | Population Membrane Permeable-Phenotype (%) [5]: 3% | Population Mitochondria Different-Phenotype (%) [5]: 17% | Population Mitotic Cells (%) [5]: 50% | Population Normal (%) [5]: 91% | Population Pyknosed Nuclei (%) [5]: 11% | Population Tubulin-Different-Phenotype (%) [5]: 19% | Total Cell Count [5]: 125 | Population Apoptotic (%) [6]: 25% | Population Fragmented Nuclei (%) [6]: 8% | Population Healthy Nuclei (%) [6]: 85% | Population Hoechst High Intensity Objects (%) [6]: 1% | Population Membrane Permeable-Phenotype (%) [6]: 0% | Population Mitochondria Different-Phenotype (%) [6]: 11% | Population Mitotic Cells (%) [6]: 75% | Population Normal (%) [6]: 98% | Population Pyknosed Nuclei (%) [6]: 5% | Population Tubulin-Different-Phenotype (%) [6]: 11% | Total Cell Count [6]: 67 | Population Apoptotic (%) [7]: 52% | Population Fragmented Nuclei (%) [7]: 18% | Population Healthy Nuclei (%) [7]: 67% | Population Hoechst High Intensity Objects (%) [7]: 8% | Population Membrane Permeable-Phenotype (%) [7]: 6% | Population Mitochondria Different-Phenotype (%) [7]: 23% | Population Mitotic Cells (%) [7]: 47% | Population Normal (%) [7]: 91% | Population Pyknosed Nuclei (%) [7]: 14% | Population Tubulin-Different-Phenotype (%) [7]: 29% | Total Cell Count [7]: 113 | Population Apoptotic (%) [8]: 50% | Population Fragmented Nuclei (%) [8]: 20% | Population Healthy Nuclei (%) [8]: 66% | Population Hoechst High Intensity Objects (%) [8]: 10% | Population Membrane Permeable-Phenotype (%) [8]: 4% | Population Mitochondria Different-Phenotype (%) [8]: 26% | Population Mitotic Cells (%) [8]: 50% | Population Normal (%) [8]: 89% | Population Pyknosed Nuclei (%) [8]: 12% | Population Tubulin-Different-Phenotype (%) [8]: 17% | Total Cell Count [8]: 71 | Population Apoptotic (%) [11]: 41% | Population Fragmented Nuclei (%) [11]: 12% | Population Healthy Nuclei (%) [11]: 76% | Population Hoechst High Intensity Objects (%) [11]: 7% | Population Membrane Permeable-Phenotype (%) [11]: 0% | Population Mitochondria Different-Phenotype (%) [11]: 21% | Population Mitotic Cells (%) [11]: 58% | Population Normal (%) [11]: 92% | Population Pyknosed Nuclei (%) [11]: 11% | Population Tubulin-Different-Phenotype (%) [11]: 21% | Total Cell Count [11]: 114 | Population Apoptotic (%) [12]: 0% | Population Fragmented Nuclei (%) [12]: 6% | Population Healthy Nuclei (%) [12]: 90% | Population Hoechst High Intensity Objects (%) [12]: 3% | Population Membrane Permeable-Phenotype (%) [12]: 2% | Population Mitochondria Different-Phenotype (%) [12]: 19% | Population Mitotic Cells (%) [12]: 100% | Population Normal (%) [12]: 96% | Population Pyknosed Nuclei (%) [12]: 3% | Population Tubulin-Different-Phenotype (%) [12]: 15% | Total Cell Count [12]: 71 | Population Apoptotic (%) [9]: 64% | Population Healthy Nuclei (%) [9]: 53% | Population Hoechst High Intensity Objects (%) [9]: 8% | Population Membrane Permeable-Phenotype (%) [9]: 7% | Population Mitochondria Different-Phenotype (%) [9]: 28% | Population Mitotic Cells (%) [9]: 35% | Population Normal (%) [9]: 91% | Population Pyknosed Nuclei (%) [9]: 25% | Population Tubulin-Different-Phenotype (%) [9]: 10% | Total Cell Count [9]: 165 | Population Apoptotic (%) [10]: 44% | Population Fragmented Nuclei (%) [10]: 21% | Population Healthy Nuclei (%) [10]: 51% | Population Hoechst High Intensity Objects (%) [10]: 13% | Population Membrane Permeable-Phenotype (%) [10]: 20% | Population Mitochondria Different-Phenotype (%) [10]: 41% | Population Mitotic Cells (%) [10]: 55% | Population Normal (%) [10]: 86% | Population Pyknosed Nuclei (%) [10]: 27% | Population Tubulin-Different-Phenotype (%) [10]: 23% | Total Cell Count [10]: 124
